The test system of test [1] is MES-SA. Kind of test: Cytotoxicity against human MES-SA cells assessed as cell growth inhibition incubated for 144 hrs by fluorescence microplate reader assay. In kind it is functional, cell-based. An outline of the steps: (§1)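 MES-SA (mCherry) and doxorubicin-selected Dx5 (eGFP; pretreated with 500 nM doxorubicin to keep P-gp expression) co-cultured, 1250 cells each per well, settled overnight. Serial dilutions added, 144 h incubation. Viability read by fluorescence (mCherry ex 585/em 610 nm; eGFP ex 485/em 510 nm). IC50 by automated curve evaluation; two-sided unpaired t-test.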

For test [2], the system named is MES-SA. Kind of test: Cytotoxicity against human MES-SA cells assessed as cell growth inhibition incubated for 144 hrs in presence of P-gp inhibitor Tariquidar by fluorescence microplate reader assay. In kind it is functional, cell-based. In outline: (§2)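 Co-culture of fluorescent MES-SA (mCherry) and Dx5 (eGFP, doxorubicin 500 nM pretreated) exposed to serial dilutions plus 0.4 µM tariquidar for 144 h. Per-line fluorescence read-out gave IC50. Resistance ratio = IC50 Dx5 / IC50 MES-SA; significance by two-sided unpaired t-test.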

Test [3] concerns MES-SA/Dx5. Kind of test: Inhibition of P-gp in multidrug resistance human MES-SA/Dx5 cells assessed as inhibition of calcein-AM efflux at 20 uM incubated for 15 mins by calcein-AM staining based flow cytometry analysis.
Test [4] relates to MES-SA/Dx5. Kind of test: Cytotoxicity against multidrug resistance human MES-SA/Dx5 cells assessed as cell growth inhibition incubated for 144 hrs by fluorescence microplate reader assay. It is filed as functional, cell-based. The following applies: MES-SA/Dx5, 144 h. An outline of the steps:
as §1

The test system of test [5] is MES-SA/Dx5. Kind of test: Cytotoxicity against multidrug resistance human MES-SA/Dx5 cells assessed as cell growth inhibition incubated for 144 hrs in presence of P-gp inhibitor Tariquidar by fluorescence microplate reader assay. In kind it is functional, cell-based. The following applies: MES-SA/Dx5, 144 h. In outline:
as §2

The nature of test [6]: Resistance ratio of IC50 for cytotoxicity against multidrug resistance human MES-SA/Dx5 cells in presence of P-gp inhibitor Tariquidar to IC50 for cytotoxicity against human MES-SA cells in presence of P-gp inhibitor Tariquidar. In kind it is functional. In outline: as §2
The nature of test [7]: Resistance ratio of IC50 for cytotoxicity against multidrug resistance human MES-SA/Dx5 cells to IC50 for cytotoxicity against human MES-SA cells. In kind it is functional.
Test [8] deals with MES-SA/Dx5. Kind of test: Cytotoxicity against multidrug resistance human MES-SA/Dx5 cells assessed as inhibition of calcein-AM efflux at 20 uM incubated for 15 mins in presence of metal chelator EDTA by calcein-AM staining based flow cytometry analysis. In kind it is functional, cell-based. In outline:
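Calcein accumulation in non-fluorescent Dx5 cells, 250 000 per tube, with every step from preincubation to measurement in PBS containing 1 µM EDTA. Cells preincubated 5 min with 20 µM compound, then 250 nM calcein-AM for 10 min at 37 °C. Read by flow cytometry with TO-PRO-3 live/dead stain. Controls: verapamil 20 µM, no inhibitor.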

Test [9] concerns MES-SA/Dx5. As to the kind of experiment: Cytotoxicity against multidrug resistance human MES-SA/Dx5 cells assessed as reduction on calcein accumulation by measuring cell distribution at 20 uM incubated for 15 mins by calcein-AM staining based flow cytometry analysis. The note with it: 0.25 h. Also noted: scale not given: the % may be the effect or the level left. It is filed as functional. In outline:
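Non-fluorescent Dx5 cells, 250 000 per tube, washed in serum-free DMEM, preincubated 5 min at 37 °C with compound at 20 µM. Calcein-AM then added (250 nM final) for 10 min more. Stopped with ice-cold PBS and kept on ice. Calcein fluorescence measured by flow cytometry, TO-PRO-3 live/dead gating. Controls: 20 µM verapamil, medium only.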

Calls of active or inactive are those of the source. The calls are words filed in the database; no cut-off is given here.

Results on 16 compounds are retold here after ChEMBL document CHEMBL5126583, “Cytotoxicity of cinchona alkaloid organocatalysts against MES-SA and MES-SA/Dx5 multidrug-resistant uterine sarcoma cell lines” (Bioorg Med Chem, 2022).

The term IC50 denotes the concentration needed to halve the response being measured.

`C=C[C@H]1CN2CC[C@H]1C[C@H]2[C@H](O)c1ccnc2ccc(OC)cc12` [QUININE]: the IC50 in test [1] is 93 µM; in test [2] it was 91 µM; in test [4], 67 µM; in test [5], 43 µM. Besides, the result in test [3] was Active. For the same compound, the “Ratio IC50” value in test [6] worked out at 0.5; in [7] it was 0.7.
For the compound `CC[C@H]1CN2CC[C@H]1C[C@H]2[C@@H](NC(=S)Nc1cc(C(F)(F)F)cc(C(F)(F)F)c1)c1ccnc2ccc(OC)cc12`, the concentration for half-maximal inhibition (IC50) in test [1] turned out to be 1.3 µM; in [2], 1 µM; in test [4], 1.5 µM; in [5] it was 0.9 µM. Moreover, the entries for the “Ratio IC50” value in test [6] and in test [7] were 0.8 and 1.2, respectively.
Turning to `CC[C@H]1CN2CC[C@H]1C[C@H]2[C@@H](Nc1c(Nc2cc(C(F)(F)F)cc(C(F)(F)F)c2)c(=O)c1=O)c1ccnc2ccc(OC)cc12`, the IC50 in test [1] was 3.6 µM; in test [2], 4.4 µM; in test [4], 11 µM; in test [5] it was 2.3 µM. The results for the “Ratio IC50” value in [6] and in [7] were 0.5 and 2.9, respectively.
Regarding `CC[C@H]1CN2CC[C@H]1C[C@H]2[C@H](O)c1ccnc2ccc(OC)cc12` [HYDROQUININE], the IC50 came out at 48 µM in [1] and 47 µM in test [4]. The “Ratio IC50” value in test [7] came out at 1.
In the case of `CC[C@H]1CN2CC[C@H]1C[C@H]2[C@@H](Nc1c(NCc2ccccc2)c(=O)c1=O)c1ccnc2ccc(OC)cc12`, the IC50 stood at 3.1 µM in test [1], 3.9 µM in test [2], 21 µM in test [4] and 3.4 µM in test [5]. Besides, the outcome in test [8] was Active. Besides, the figures for the “Ratio IC50” value in test [6] and in [7] were 0.9 and 6.6, respectively. Besides, the Activity in [9] was 53.1%.
Regarding `Oc1c(CN2CCCCC2)ccc2cccnc12`, the “Ratio IC50” value in test [7] stood at 0.1.
Take `C=C[C@H]1CN2CC[C@H]1C[C@H]2[C@@H](N)c1ccnc2ccc(OC)cc12`: the IC50 in test [1] is 81 µM; in test [2], 115 µM; in [4], 197 µM; in test [5], 121 µM. Besides, the result in [3] was Active. The “Ratio IC50” value amounted to 1 in [6] and 2.4 in [7].
`C=C[C@H]1CN2CC[C@H]1C[C@H]2[C@@H](NC(=S)Nc1cc(C(F)(F)F)cc(C(F)(F)F)c1)c1ccnc2ccc(OC)cc12`: the IC50 in [1] is 2.3 µM; in [4], 2.8 µM. In addition, the result in test [3] was Active. The “Ratio IC50” value in test [7] turned out to be 1.2.
`CC[C@H]1CN2CC[C@H]1C[C@H]2[C@@H](N)c1ccnc2ccc(OC)cc12`: the IC50 was 80 µM in [1], 82 µM in test [2], 105 µM in test [4] and 48 µM in [5]. The “Ratio IC50” value in test [6] stood at 0.6; in test [7], 1.3.
With `C=C[C@H]1CN2CC[C@H]1C[C@H]2[C@@H](Nc1c(Nc2cc(C(F)(F)F)cc(C(F)(F)F)c2)c(=O)c1=O)c1ccnc2ccc(OC)cc12`, the IC50 in test [1] was 4.2 µM; in test [2] it was 4.9 µM; in test [4], 12 µM; in test [5], 2.7 µM. Moreover, in test [3], the result was Active. Also, the “Ratio IC50” value in test [6] worked out at 0.5; in [7], 3.
For the compound `C#C[C@H]1CN2CC[C@H]1C[C@H]2[C@H](O)c1ccnc2ccc(OC)cc12`, the IC50 in test [1] worked out at 111 µM; in [2], 117 µM; in [4] it was 85 µM; in [5], 79 µM. In addition, the “Ratio IC50” value was 0.7 in test [6] and 0.8 in test [7].
For the compound `C#C[C@H]1CN2CC[C@H]1C[C@H]2[C@@H](N)c1ccnc2ccc(OC)cc12`, the IC50 stood at 29 µM in test [1], 30 µM in [2], 161 µM in test [4] and 146 µM in test [5]. The “Ratio IC50” value is on record as 4.9 in test [6] and 5.6 in test [7].
For `CC[C@H]1CN2CC[C@H]1C[C@H]2[C@@H](Nc1c(NCc2ccccc2)c(=S)c1=S)c1ccnc2ccc(OC)cc12`, the IC50 in [1] is 57 µM; in test [2] it was 56 µM; in [4], 65 µM; in [5], 50 µM. Moreover, the result in [3] was Active. Besides, the “Ratio IC50” value is 0.9 in [6] and 1.1 in [7].
Take `C#C[C@H]1CN2CC[C@H]1C[C@H]2[C@@H](NC(=S)Nc1cc(C(F)(F)F)cc(C(F)(F)F)c1)c1ccnc2ccc(OC)cc12`: the IC50 was 4.2 µM in test [1] and 3.9 µM in test [4]. Moreover, the “Ratio IC50” value in test [7] is 0.9.
As to `C#C[C@H]1CN2CC[C@H]1C[C@H]2[C@@H](Nc1c(Nc2cc(C(F)(F)F)cc(C(F)(F)F)c2)c(=O)c1=O)c1ccnc2ccc(OC)cc12`, the IC50 worked out at 3.9 µM in test [1], 5.5 µM in test [2], 14 µM in test [4] and 2.3 µM in test [5]. The “Ratio IC50” value worked out at 0.4 in test [6] and 3.7 in test [7].
As to `COc1cccc2c1C(=O)c1c(O)c3c(c(O)c1C2=O)C[C@@](O)(C(=O)CO)C[C@@H]3O[C@H]1C[C@H](N)[C@H](O)[C@H](C)O1` [DOXORUBICIN], the “Ratio IC50” value in test [6] worked out at 0.8; in test [7], 62.5.
